Laboratory results taken from EPA's CvTdb concentration-time database.

Legend:
[1] = tested on: human; test: concentration in expired air after dosing; conditions: dosed: methyl tert-butyl ether, 15 mg, oral, male
How it was run: (§1)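 A PubMed search, classifier screening and manual review identified published in vivo toxicokinetic studies, which together with two structured collections supplied concentration-versus-time and amount-versus-time points. Points were mostly digitised from plot screenshots with WebPlotDigitizer, otherwise copied from tables. Dose, route, subject details and medium were hand-curated from each paper, and sampling and analytical methods are those of the sources, often unreported.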

[2] = tested on: human; test: concentration in blood after dosing; negative times count back from the end of exposure; conditions: inhalation
How it was run: as §1

[3] = tested on: human; test: concentration in blood after dosing; conditions: dosed: methyl tert-butyl ether
How it was run: as §1

[4] = tested on: rat; test: concentration in blood after dosing; conditions: dosed: methylene chloride, male
[5] = tested on: frog; test: concentration in embryo medium after dosing; conditions: dosed: musk moskene, 400 ug/L embryo medium, dermal, duration: 10 days, xenopus laevis
How it was run: as §1

[6] = tested on: human; test: concentration in urine after dosing; conditions: dosed: benzene, 30 mg/m^3, inhalation, duration: 4 hr, male
How it was run: as §1

[7] = tested on: human; test: concentration in urine after dosing; conditions: dosed: benzene, 30 mg/m^3, inhalation, duration: 4 hr, male; remark: listed apart in the source
How it was run: as §1

[8] = tested on: human; test: concentration in urine after dosing; negative times count back from the end of exposure; conditions: dosed: benzene, 30 mg/m^3, inhalation, duration: 4 hr, male
How it was run: as §1

COC(C)(C)C [methyl tert-butyl ether]
[1]
Conditions	concentration in expired air [µM]
0.1656 h	0.077
0.3208 h	0.077
0.5071 h	0.05141
0.6649 h	0.03325
0.8305 h	0.02815
0.9935 h	0.02117
1.508 h	0.01295
1.995 h	0.009141
2.999 h	0.00625
3.99 h	0.002876
4.996 h	0.002574
5.99 h	0.00141

[2], dosed: methyl tert-butyl ether, 25 ppm, duration: 4 hr, male
Conditions	concentration in blood [µM]
0.2914 h	7.86
0.5342 h	6.55
0.9123 h	5.51
2.155 h	3.31
6.883 h	0.651
20.1 h	0.04

[2], dosed: methyl tert-butyl ether, 25 ppm, duration: 4 hr, male, during exposure
Conditions	concentration in blood [µM]
-4 h	0.117
-3.335 h	6.64
-2.225 h	7.88
-1.277 h	9.78
-0.1674 h	10.6

[3], inhalation, duration: 4 hr
Conditions	concentration in blood [µM]
0.01 h, 38.7 ppm	6.65
2 h, 4.5 ppm	0.643
2.004 h, 38.7 ppm	2.1
3.94 h, 4.5 ppm	0.354
3.996 h, 38.7 ppm	1.02
6.01 h, 4.5 ppm	0.174
6.012 h, 38.7 ppm	0.606
7.951 h, 4.5 ppm	0.084
8.029 h, 38.7 ppm	0.395
10.04 h, 38.7 ppm	0.328
12.06 h, 38.7 ppm	0.253
22 s, 4.5 ppm	1.93

[3], oral
Conditions	concentration in blood [µM]
0.9725 h, 5 mg	0.0994
1.015 h, 15 mg	0.685
1.991 h, 5 mg	0.0411
2.004 h, 15 mg	0.276
2.918 h, 15 mg	0.108
2.982 h, 5 mg	0.0272
3.947 h, 5 mg	0.0187
4.008 h, 15 mg	0.082
5.952 h, 5 mg	0.0131
5.987 h, 15 mg	0.0471
7.932 h, 5 mg	0.0117
7.966 h, 15 mg	0.0264
9.937 h, 5 mg	0.0101
9.945 h, 15 mg	0.0233
12 h, 15 mg	0.013
12.02 h, 5 mg	0.00899

ClCCl [methylene chloride]
Conditions	concentration in blood [ng/mL]
[2], 1.928 h, dosed: methylene chloride, 350 ppm, duration: 6 hr	899
[2], 2.051 h, dosed: methylene chloride, 100 ppm, duration: 6 hr	155
[2], 5.959 h, dosed: methylene chloride, 100 ppm, duration: 6 hr	62.4
[2], 6.02 h, dosed: methylene chloride, 350 ppm, duration: 6 hr	342
[2], 16.03 h, dosed: methylene chloride, 100 ppm, duration: 6 hr	12
[2], 16.07 h, dosed: methylene chloride, 350 ppm, duration: 6 hr	77.4
[2], 23.99 h, dosed: methylene chloride, 350 ppm, duration: 6 hr	36
[2], 276 s, dosed: methylene chloride, 350 ppm, duration: 6 hr	5760
[4], 0.1027 h, 125 mg/kg, oral, Wistar	114000
[4], 0.1096 h, 125 mg/kg, oral, Wistar	35700
[4], 0.1406 h, 125 mg/kg, oral, Wistar	101000
[4], 0.1438 h, 125 mg/kg, oral, Wistar	37300
[4], 0.1715 h, 125 mg/kg, oral, Wistar	96200
[4], 0.1781 h, 125 mg/kg, oral, Wistar	38700
[4], 0.2228 h, 125 mg/kg, oral, Wistar	93900
[4], 0.2329 h, 125 mg/kg, oral, Wistar	39900
[4], 0.2708 h, 125 mg/kg, oral, Wistar	88100
[4], 0.2808 h, 125 mg/kg, oral, Wistar	41000
[4], 0.3223 h, 125 mg/kg, oral, Wistar	79600
[4], 0.3356 h, 125 mg/kg, oral, Wistar	39800
[4], 0.3704 h, 125 mg/kg, oral, Wistar	71100
[4], 0.3836 h, 125 mg/kg, oral, Wistar	38300
[4], 0.4252 h, 125 mg/kg, oral, Wistar	65400
[4], 0.4315 h, 125 mg/kg, oral, Wistar	34600
[4], 0.5041 h, 125 mg/kg, oral, Wistar	57100
[4], 0.5205 h, 125 mg/kg, oral, Wistar	36100
[4], 0.7539 h, 125 mg/kg, oral, Wistar	41600
[4], 0.7671 h, 125 mg/kg, oral, Wistar	27600
[4], 1.007 h, 125 mg/kg, oral, Wistar	31400
[4], 1.014 h, 125 mg/kg, oral, Wistar	24000
[4], 1.5 h, 125 mg/kg, oral, Wistar	16900
[4], 1.514 h, 125 mg/kg, oral, Wistar	14900
[4], 2.002 h, 125 mg/kg, oral, Wistar	8750
[4], 2.014 h, 125 mg/kg, oral, Wistar	9350
[4], 2.498 h, 125 mg/kg, oral, Wistar	3470
[4], 2.514 h, 125 mg/kg, oral, Wistar	11300
[4], 3.014 h, 125 mg/kg, oral, Wistar	9840
[4], 3.507 h, 125 mg/kg, oral, Wistar	6900
[4], 4.007 h, 125 mg/kg, oral, Wistar	5980
[4], 4.507 h, 125 mg/kg, oral, Wistar	4860
[4], 5 h, 125 mg/kg, oral, Wistar	1820
[4], 129 s, 125 mg/kg, oral, Wistar	59800
[4], 173 s, 125 mg/kg, oral, Wistar	15700
[4], 247 s, 125 mg/kg, oral, Wistar	29800
[4], 248 s, 125 mg/kg, oral, Wistar	101000

Conditions	concentration in blood [ng/mL]
[2], -2.858 h, dosed: methylene chloride, 350 ppm, duration: 6 hr, during exposure	5830
[2], -2.95 h, dosed: methylene chloride, 100 ppm, duration: 6 hr, during exposure	1090
[2], -58 s, dosed: methylene chloride, 100 ppm, duration: 6 hr, during exposure	1020
[4], 0.5086 h, 100000 ppm, dermal, duration: 4 hr, Fischer-344	57300
[4], 0.5196 h, 60000 ppm, dermal, duration: 4 hr, Fischer-344	29800
[4], 0.5257 h, 30000 ppm, dermal, duration: 4 hr, Fischer-344	11300
[4], 1.007 h, 100000 ppm, dermal, duration: 4 hr, Fischer-344	67300
[4], 1.008 h, 60000 ppm, dermal, duration: 4 hr, Fischer-344	45900
[4], 1.013 h, 30000 ppm, dermal, duration: 4 hr, Fischer-344	21100
[4], 1.988 h, 100000 ppm, dermal, duration: 4 hr, Fischer-344	79800
[4], 1.99 h, 60000 ppm, dermal, duration: 4 hr, Fischer-344	43400
[4], 1.996 h, 30000 ppm, dermal, duration: 4 hr, Fischer-344	30000
[4], 2.977 h, 100000 ppm, dermal, duration: 4 hr, Fischer-344	97700
[4], 2.987 h, 60000 ppm, dermal, duration: 4 hr, Fischer-344	44700
[4], 2.989 h, 30000 ppm, dermal, duration: 4 hr, Fischer-344	29800
[4], 3.973 h, 100000 ppm, dermal, duration: 4 hr, Fischer-344	98100
[4], 3.974 h, 60000 ppm, dermal, duration: 4 hr, Fischer-344	52200
[4], 3.978 h, 30000 ppm, dermal, duration: 4 hr, Fischer-344	23600

Cc1c([N+](=O)[O-])cc2c(c1[N+](=O)[O-])C(C)(C)CC2(C)C [musk moskene]
[5]
Conditions	concentration in embryo medium [ng/mL]
0.1638 h	353
0.2136 h	293
0.2621 h	670
95.89 h	46.5
168.63 h	226
240 h	175
240.21 h	290
240.24 h	222

Oc1ccccc1 [phenol]
Conditions	concentration in urine [µM]
[6], 0 h	61.4
[6], 2 h	82.2
[6], 4 h	186
[6], 5.939 h	193
[6], 8 h	143
[6], 10 h	129
[6], 12.06 h	109
[6], 14.36 h	102
[6], 15.52 h	80.2
[6], 23.33 h	176
[6], 26.24 h	68.4
[6], 37.03 h	45.6
[6], 38.55 h	45
[6], 46.55 h	87.7
[6], 47.52 h	141
[6], 52 h	95.1
[7], 0 h	72.9
[7], 2 h	113
[7], 4 h	226
[7], 6 h	207
[7], 8 h	143
[7], 10 h	180
[7], 12.06 h	144
[7], 14 h	87.1
[7], 20.36 h	70.2
[7], 24.06 h	112
[7], 27.03 h	80.5
[7], 32 h	82.7
[7], 38.06 h	73.4
[7], 42.55 h	45.5
[7], 47.58 h	65.6
[7], 52.48 h	50.5
[8], 0 h	314
[8], 1.939 h	244
[8], 4 h	187
[8], 6.061 h	200
[8], 8 h	99.3
[8], 10.06 h	114
[8], 18 h	121
[8], 24.55 h	51
[8], 30 h	39.3
[8], 34.12 h	38
[8], 42.3 h	38.5
[8], 50.48 h	52.2

[8], during exposure
Conditions	concentration in urine [µM]
-4 h	23.7
-2.061 h	124

CC(C)(C)O [tert-butanol]
[2], dosed: methyl tert-butyl ether, 25 ppm, duration: 4 hr, male
Conditions	concentration in blood [µM]
0.1966 h	14.8
0.4673 h	15.1
0.8191 h	15.4
2.091 h	14.8
6.879 h	11.6
20.02 h	4.27

[2], dosed: methyl tert-butyl ether, 25 ppm, duration: 4 hr, male, during exposure
Conditions	concentration in blood [µM]
-3.999 h	0.0102
-3.435 h	3.36
-2.296 h	6.17
-1.076 h	10.4
-0.2367 h	13.1
